# Source: ChEMBL document CHEMBL2146438, “Radiolabeled cyclosaligenyl monophosphates of 5-iodo-2'-deoxyuridine, 5-iodo-3'-fluoro-2',3'-dideoxyuridine, and 3'-fluorothymidine for molecular radiotherapy of cancer: synthesis and biological evaluation” (J Med Chem, 2012)
# Test system: not listed separately
# Experiment: Cytotoxicity against human LS 174T cells assessed as colony formation at 114.5 kBq/mL incubated for 4 hrs measured after 21 days by clonogenic assay
# Format: functional, LS174T
# Conditions: not given; call rule not given here
# Outline: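 LS 174T cells exposed 4 h to 114.5 kBq/mL 125I agent, cultured 24 h in nonradioactive medium, then harvested and plated; colonies counted after 21 days; surviving fraction = treated colonies / untreated control colonies.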
row,Compound,Activity
1,O=c1[nH]c(=O)n([C@H]2C[C@H](O)[C@@H](COP3(=O)OCc4ccccc4O3)O2)cc1[125I] (stereo in doubt; form 2),38%

# Test system: not listed separately
# Experiment: Cellular uptake in human OVCAR3 cell cytoplasm assessed as per 10^3 cells after 24 hrs by gamma counting
# Format: ADME, cell-based
# Conditions: ovcar-3, 24 h
# Outline: (§1)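 OVCAR-3 cells incubated 1 h with 55.5 (0.04) kBq/mL 125I-labelled agent (diastereomer mixtures or resolved slow isomers); fractionated either immediately or after 24 h further growth in fresh nonradioactive medium; 125I in cytoplasm and nucleus counted as cpm/10^3 cells with std dev.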
row,Compound,Drug uptake
1,O=c1[nH]c(=O)n([C@H]2C[C@H](OP3(=O)OCc4ccccc4O3)[C@@H](COP3(=O)OCc4ccccc4O3)O2)cc1[125I] (stereo partly specified),37.3 cpm
2,O=c1[nH]c(=O)n([C@H]2C[C@H](OP3(=O)OCc4ccccc4O3)[C@@H](CO)O2)cc1[125I] (stereo partly specified),2.7 cpm
3,Cc1cccc2c1OP(=O)(O[C@H]1C[C@H](n3cc([125I])c(=O)[nH]c3=O)O[C@@H]1CO)OC2 (stereo partly specified),1.4 cpm
4,CC(C)(C)c1cc(C(C)(C)C)c2c(c1F)COP(=O)(O[C@H]1C[C@H](n3cc([125I])c(=O)[nH]c3=O)O[C@@H]1CO)O2 (stereo partly specified),2.7 cpm
5,Cc1cccc2c1OP(=O)(OC[C@H]1O[C@@H](n3cc([125I])c(=O)[nH]c3=O)C[C@@H]1OP1(=O)OCc3cccc(C)c3O1)OC2 (stereo partly specified),13.4 cpm

# Same assay, conditions: ovcar-3, 24 h, 24 h
row,Compound,Drug uptake
1,CC(C)(C)c1cc(C(C)(C)C)c2c(c1F)COP(=O)(OC[C@H]1O[C@@H](n3cc([125I])c(=O)[nH]c3=O)C[C@@H]1O)O2 (stereo in doubt; 8b),3.2 cpm
2,O=c1[nH]c(=O)n([C@H]2C[C@H](O)[C@@H](COP3(=O)OCc4ccccc4O3)O2)cc1[125I] (stereo in doubt; form 2),6 cpm
3,Cc1cccc2c1OP(=O)(OC[C@H]1O[C@@H](n3cc([125I])c(=O)[nH]c3=O)C[C@@H]1O)OC2 (stereo in doubt; form 2),1.8 cpm
4,Cc1cccc2c1OP(=O)(OC[C@H]1O[C@@H](n3cc([125I])c(=O)[nH]c3=O)C[C@@H]1O)OC2 (stereo in doubt; 7b),1.6 cpm
5,O=c1[nH]c(=O)n([C@H]2C[C@H](O)[C@@H](COP3(=O)OCc4ccccc4O3)O2)cc1[125I] (stereo in doubt; 6b),7.3 cpm

# Test system: not listed separately
# Experiment: Cellular uptake in human OVCAR3 cell nucleus assessed as per 10^3 cells after 24 hrs by gamma counting
# Format: ADME, cell-based
# Conditions: ovcar-3, 24 h
# Outline: as §1
row,Compound,Drug uptake
1,O=c1[nH]c(=O)n([C@H]2C[C@H](OP3(=O)OCc4ccccc4O3)[C@@H](COP3(=O)OCc4ccccc4O3)O2)cc1[125I] (stereo partly specified),18.1 cpm
2,O=c1[nH]c(=O)n([C@H]2C[C@H](OP3(=O)OCc4ccccc4O3)[C@@H](CO)O2)cc1[125I] (stereo partly specified),30.2 cpm
3,Cc1cccc2c1OP(=O)(O[C@H]1C[C@H](n3cc([125I])c(=O)[nH]c3=O)O[C@@H]1CO)OC2 (stereo partly specified),15.7 cpm
4,CC(C)(C)c1cc(C(C)(C)C)c2c(c1F)COP(=O)(O[C@H]1C[C@H](n3cc([125I])c(=O)[nH]c3=O)O[C@@H]1CO)O2 (stereo partly specified),66.7 cpm
5,Cc1cccc2c1OP(=O)(OC[C@H]1O[C@@H](n3cc([125I])c(=O)[nH]c3=O)C[C@@H]1OP1(=O)OCc3cccc(C)c3O1)OC2 (stereo partly specified),24.5 cpm

# Same assay, conditions: ovcar-3, 24 h, 24 h
row,Compound,Drug uptake
1,CC(C)(C)c1cc(C(C)(C)C)c2c(c1F)COP(=O)(OC[C@H]1O[C@@H](n3cc([125I])c(=O)[nH]c3=O)C[C@@H]1O)O2 (stereo in doubt; 8b),92.2 cpm
2,O=c1[nH]c(=O)n([C@H]2C[C@H](O)[C@@H](COP3(=O)OCc4ccccc4O3)O2)cc1[125I] (stereo in doubt; form 2),31.3 cpm
3,Cc1cccc2c1OP(=O)(OC[C@H]1O[C@@H](n3cc([125I])c(=O)[nH]c3=O)C[C@@H]1O)OC2 (stereo in doubt; form 2),29.3 cpm
4,Cc1cccc2c1OP(=O)(OC[C@H]1O[C@@H](n3cc([125I])c(=O)[nH]c3=O)C[C@@H]1O)OC2 (stereo in doubt; 7b),25.9 cpm
5,O=c1[nH]c(=O)n([C@H]2C[C@H](O)[C@@H](COP3(=O)OCc4ccccc4O3)O2)cc1[125I] (stereo in doubt; 6b),39.4 cpm

# Target: Cholinesterase (Homo sapiens, UniProt P06276)
# Experiment: Inhibition of human BChE after 30 mins by microplate reader method
# Conditions: not given
# Cholinesterase, sequence (P06276 whole entry): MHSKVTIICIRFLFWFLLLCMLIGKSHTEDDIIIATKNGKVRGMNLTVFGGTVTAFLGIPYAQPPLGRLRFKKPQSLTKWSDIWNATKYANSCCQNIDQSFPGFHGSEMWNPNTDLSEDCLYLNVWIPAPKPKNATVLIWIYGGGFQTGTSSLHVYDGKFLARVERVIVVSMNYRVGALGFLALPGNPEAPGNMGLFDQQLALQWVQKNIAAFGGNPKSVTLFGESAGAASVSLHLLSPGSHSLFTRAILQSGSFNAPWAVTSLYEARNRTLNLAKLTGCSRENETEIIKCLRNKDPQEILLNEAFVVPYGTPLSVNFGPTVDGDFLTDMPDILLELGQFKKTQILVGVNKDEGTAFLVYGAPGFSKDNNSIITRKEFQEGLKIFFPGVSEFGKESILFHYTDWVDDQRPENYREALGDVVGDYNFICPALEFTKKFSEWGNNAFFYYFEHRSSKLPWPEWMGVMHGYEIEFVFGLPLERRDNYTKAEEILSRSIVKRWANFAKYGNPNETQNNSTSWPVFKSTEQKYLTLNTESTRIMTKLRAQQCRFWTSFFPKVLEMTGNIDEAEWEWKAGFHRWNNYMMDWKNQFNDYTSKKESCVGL
row,Compound,IC50
1,Cc1cccc2c1OP(=O)(OC[C@H]1O[C@@H](n3cc(I)c(=O)[nH]c3=O)C[C@@H]1O)OC2 (stereo in doubt; form 1),> 7000 µM
2,Cc1cn([C@H]2C[C@H](F)[C@@H](COP3(=O)OCc4c(F)c(C(C)(C)C)cc(C(C)(C)C)c4O3)O2)c(=O)[nH]c1=O (stereo in doubt; form 2),0.0426 µM
3,CC(C)(C)c1cc(C(C)(C)C)c2c(c1F)COP(=O)(OC[C@H]1O[C@@H](n3cc(I)c(=O)[nH]c3=O)C[C@@H]1F)O2 (stereo in doubt; form 1),0.549 µM
4,Cc1cn([C@H]2C[C@H](O)[C@@H](COP3(=O)OCc4c(F)c(C(C)(C)C)cc(C(C)(C)C)c4O3)O2)c(=O)[nH]c1=O (stereo in doubt; form 1),23.6 µM
5,CC(C)(C)c1cc(C(C)(C)C)c2c(c1F)COP(=O)(OC[C@H]1O[C@@H](n3cc(I)c(=O)[nH]c3=O)C[C@@H]1O)O2 (stereo in doubt; form 2),0.0501 µM
6,CC(C)(C)c1cc(C(C)(C)C)c2c(c1F)COP(=O)(OC[C@H]1O[C@@H](n3cc(I)c(=O)[nH]c3=O)C[C@@H]1F)O2 (stereo in doubt; form 2),0.0198 µM
7,Cc1cccc2c1OP(=O)(OC[C@H]1O[C@@H](n3cc(I)c(=O)[nH]c3=O)C[C@@H]1O)OC2 (stereo in doubt; form 2),0.0612 µM

# Test system: not listed separately
# Experiment: Cellular uptake in human OVCAR3 cytoplasm at 55.5 kBq/mL incubated for 1 hr followed by compound wash out measured after 24 hrs by gamma counting
# Format: ADME, cell-based
# Conditions: ovcar-3, 1 h
# Outline: as §1
row,Compound,Drug uptake
1,CC(C)(C)c1cc(C(C)(C)C)c2c(c1F)COP(=O)(OC[C@H]1O[C@@H](n3cc([125I])c(=O)[nH]c3=O)C[C@@H]1O)O2 (stereo in doubt; 8b),> 230%
2,Cc1cccc2c1OP(=O)(OC[C@H]1O[C@@H](n3cc([125I])c(=O)[nH]c3=O)C[C@@H]1O)OC2 (stereo in doubt; 7b),Active
3,O=c1[nH]c(=O)n([C@H]2C[C@H](O)[C@@H](COP3(=O)OCc4ccccc4O3)O2)cc1[125I] (stereo in doubt; 6b),Active

# Test system: not listed separately
# Experiment: Half life of the compound in phosphate buffer at pH 7.3
# Format: physicochemical
# Conditions: not given
row,Compound,t1/2
1,CC(C)(C)c1cc(C(C)(C)C)c2c(c1F)COP(=O)(OC[C@H]1O[C@@H](n3cc(I)c(=O)[nH]c3=O)C[C@@H]1F)O2 (stereo in doubt; form 1),39.6 h
2,CC(C)(C)c1cc(C(C)(C)C)c2c(c1F)COP(=O)(OC[C@H]1O[C@@H](n3cc(I)c(=O)[nH]c3=O)C[C@@H]1O)O2 (stereo in doubt; form 2),61.5 h
3,O=c1[nH]c(=O)n([C@H]2C[C@H](O)[C@@H](COP3(=O)OCc4ccccc4O3)O2)cc1[125I] (stereo in doubt; form 2),7.6 h
4,CC(C)(C)c1cc(C(C)(C)C)c2c(c1F)COP(=O)(OC[C@H]1O[C@@H](n3cc(I)c(=O)[nH]c3=O)C[C@@H]1F)O2 (stereo in doubt; form 2),52 h
5,Cc1cccc2c1OP(=O)(OC[C@H]1O[C@@H](n3cc([125I])c(=O)[nH]c3=O)C[C@@H]1O)OC2 (stereo in doubt; form 2),25 h

# Test system: not listed separately
# Experiment: Cellular uptake in human OVCAR3 cell nucleus assessed as per 10^3 cells after 1 hr by gamma counting
# Format: ADME, cell-based
# Conditions: ovcar-3, 1 h
# Outline: as §1
row,Compound,Drug uptake
1,O=c1[nH]c(=O)n([C@H]2C[C@H](OP3(=O)OCc4ccccc4O3)[C@@H](COP3(=O)OCc4ccccc4O3)O2)cc1[125I] (stereo partly specified),6.4 cpm
2,O=c1[nH]c(=O)n([C@H]2C[C@H](OP3(=O)OCc4ccccc4O3)[C@@H](CO)O2)cc1[125I] (stereo partly specified),2.1 cpm
3,Cc1cccc2c1OP(=O)(O[C@H]1C[C@H](n3cc([125I])c(=O)[nH]c3=O)O[C@@H]1CO)OC2 (stereo partly specified),2 cpm
4,CC(C)(C)c1cc(C(C)(C)C)c2c(c1F)COP(=O)(O[C@H]1C[C@H](n3cc([125I])c(=O)[nH]c3=O)O[C@@H]1CO)O2 (stereo partly specified),4.3 cpm
5,Cc1cccc2c1OP(=O)(OC[C@H]1O[C@@H](n3cc([125I])c(=O)[nH]c3=O)C[C@@H]1OP1(=O)OCc3cccc(C)c3O1)OC2 (stereo partly specified),6 cpm

# Same assay, conditions: ovcar-3, 1 h, 1 h
row,Compound,Drug uptake
1,CC(C)(C)c1cc(C(C)(C)C)c2c(c1F)COP(=O)(OC[C@H]1O[C@@H](n3cc([125I])c(=O)[nH]c3=O)C[C@@H]1O)O2 (stereo in doubt; 8b),7.9 cpm
2,O=c1[nH]c(=O)n([C@H]2C[C@H](O)[C@@H](COP3(=O)OCc4ccccc4O3)O2)cc1[125I] (stereo in doubt; form 2),4.9 cpm
3,Cc1cccc2c1OP(=O)(OC[C@H]1O[C@@H](n3cc([125I])c(=O)[nH]c3=O)C[C@@H]1O)OC2 (stereo in doubt; form 2),5.4 cpm
4,Cc1cccc2c1OP(=O)(OC[C@H]1O[C@@H](n3cc([125I])c(=O)[nH]c3=O)C[C@@H]1O)OC2 (stereo in doubt; 7b),4.5 cpm
5,O=c1[nH]c(=O)n([C@H]2C[C@H](O)[C@@H](COP3(=O)OCc4ccccc4O3)O2)cc1[125I] (stereo in doubt; 6b),5.7 cpm

# Test system: not listed separately
# Experiment: Chemical stability of the compound in phosphate buffer at pH 7.3
# Format: physicochemical
# Conditions: not given
row,Compound,K
1,CC(C)(C)c1cc(C(C)(C)C)c2c(c1F)COP(=O)(OC[C@H]1O[C@@H](n3cc(I)c(=O)[nH]c3=O)C[C@@H]1F)O2 (stereo in doubt; form 1),2.92 ×10⁻⁴ /min
2,CC(C)(C)c1cc(C(C)(C)C)c2c(c1F)COP(=O)(OC[C@H]1O[C@@H](n3cc(I)c(=O)[nH]c3=O)C[C@@H]1O)O2 (stereo in doubt; form 2),1.88 ×10⁻⁴ /min
3,O=c1[nH]c(=O)n([C@H]2C[C@H](O)[C@@H](COP3(=O)OCc4ccccc4O3)O2)cc1[125I] (stereo in doubt; form 2),1.52 ×10⁻³ /min
4,CC(C)(C)c1cc(C(C)(C)C)c2c(c1F)COP(=O)(OC[C@H]1O[C@@H](n3cc(I)c(=O)[nH]c3=O)C[C@@H]1F)O2 (stereo in doubt; form 2),2.22 ×10⁻⁴ /min
5,Cc1cccc2c1OP(=O)(OC[C@H]1O[C@@H](n3cc([125I])c(=O)[nH]c3=O)C[C@@H]1O)OC2 (stereo in doubt; form 2),4.63 ×10⁻⁴ /min

# Test system: not listed separately
# Experiment: Cellular uptake in human OVCAR3 cell cytoplasm assessed as per 10^3 cells after 1 hr by gamma counting
# Format: ADME, cell-based
# Conditions: ovcar-3, 1 h
# Outline: as §1
row,Compound,Drug uptake
1,O=c1[nH]c(=O)n([C@H]2C[C@H](OP3(=O)OCc4ccccc4O3)[C@@H](COP3(=O)OCc4ccccc4O3)O2)cc1[125I] (stereo partly specified),97.6 cpm
2,O=c1[nH]c(=O)n([C@H]2C[C@H](OP3(=O)OCc4ccccc4O3)[C@@H](CO)O2)cc1[125I] (stereo partly specified),7.2 cpm
3,Cc1cccc2c1OP(=O)(O[C@H]1C[C@H](n3cc([125I])c(=O)[nH]c3=O)O[C@@H]1CO)OC2 (stereo partly specified),6.2 cpm
4,CC(C)(C)c1cc(C(C)(C)C)c2c(c1F)COP(=O)(O[C@H]1C[C@H](n3cc([125I])c(=O)[nH]c3=O)O[C@@H]1CO)O2 (stereo partly specified),62.5 cpm
5,Cc1cccc2c1OP(=O)(OC[C@H]1O[C@@H](n3cc([125I])c(=O)[nH]c3=O)C[C@@H]1OP1(=O)OCc3cccc(C)c3O1)OC2 (stereo partly specified),97.1 cpm

# Same assay, conditions: ovcar-3, 1 h, 1 h
row,Compound,Drug uptake
1,CC(C)(C)c1cc(C(C)(C)C)c2c(c1F)COP(=O)(OC[C@H]1O[C@@H](n3cc([125I])c(=O)[nH]c3=O)C[C@@H]1O)O2 (stereo in doubt; 8b),88.3 cpm
2,O=c1[nH]c(=O)n([C@H]2C[C@H](O)[C@@H](COP3(=O)OCc4ccccc4O3)O2)cc1[125I] (stereo in doubt; form 2),14.8 cpm
3,Cc1cccc2c1OP(=O)(OC[C@H]1O[C@@H](n3cc([125I])c(=O)[nH]c3=O)C[C@@H]1O)OC2 (stereo in doubt; form 2),13 cpm
4,Cc1cccc2c1OP(=O)(OC[C@H]1O[C@@H](n3cc([125I])c(=O)[nH]c3=O)C[C@@H]1O)OC2 (stereo in doubt; 7b),11.7 cpm
5,O=c1[nH]c(=O)n([C@H]2C[C@H](O)[C@@H](COP3(=O)OCc4ccccc4O3)O2)cc1[125I] (stereo in doubt; 6b),20.2 cpm
